Measurements published in ChEMBL document CHEMBL5058577, “EUbOPEN Chemogenomics Library 2 (Multiplex)” (2022).

Test system: HEK-293T
Experiment: Multiplex assay against HEK293T
Type: toxicity, cell-based
Conditions: human
Method in brief: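 Values for tubulin, mitochondrial-mass and membrane-permeability phenotypes are per cents of cells with healthy nuclei. These cells were identified by CellPathfinder machine-learning gating of live cells that had been stained at seeding with Hoechst33342, BioTracker Green Microtubule Cytoskeleton Dye, MitoTracker Red and Annexin V Alexa Fluor 680 and imaged on a CQ1 microscope at 37°C and 5% CO2 after compound addition. The gating first set Hoechst high-intensity objects apart from normal cells, then split normal cells into healthy, pyknosed or fragmented nuclei, and pyknosed cells into mitotic or apoptotic.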

[1] = 12 h, 1 µM, compound concentration 1 uM, replicate 1
[2] = 12 h, 1 µM, compound concentration 1 uM, replicate 2
[3] = 12 h, 10 µM, compound concentration 10 uM, replicate 1
[4] = 12 h, 10 µM, compound concentration 10 uM, replicate 2
[5] = 24 h, 1 µM, compound concentration 1 uM, replicate 1
[6] = 24 h, 1 µM, compound concentration 1 uM, replicate 2
[7] = 24 h, 10 µM, compound concentration 10 uM, replicate 1
[8] = 24 h, 10 µM, compound concentration 10 uM, replicate 2
[9] = 48 h, 1 µM, compound concentration 1 uM, replicate 1
[10] = 48 h, 1 µM, compound concentration 1 uM, replicate 2
[11] = 48 h, 10 µM, compound concentration 10 uM, replicate 1
[12] = 48 h, 10 µM, compound concentration 10 uM, replicate 2

## S=C(NCCCc1c[nH]cn1)NCCCN(Cc1ccc(Cl)c(Cl)c1)c1ccc(Br)cn1
[1]
  Population Apoptotic (%): 39%
  Population Fragmented Nuclei (%): 8%
  Population Healthy Nuclei (%): 78%
  Population Hoechst High Intensity Objects (%): 17%
  Population Membrane Permeable-Phenotype (%): 0%
  Population Mitochondria Different-Phenotype (%): 50%
  Population Mitotic Cells (%): 60%
  Population Normal (%): 82%
  Population Pyknosed Nuclei (%): 13%
  Population Tubulin-Different-Phenotype (%): 36%
  Total Cell Count: 378
[2]
  Population Apoptotic (%): 53%
  Population Fragmented Nuclei (%): 5%
  Population Healthy Nuclei (%): 79%
  Population Hoechst High Intensity Objects (%): 6%
  Population Mitochondria Different-Phenotype (%): 58%
  Population Mitotic Cells (%): 46%
  Population Normal (%): 93%
  Population Pyknosed Nuclei (%): 14%
  Population Tubulin-Different-Phenotype (%): 35%
  Total Cell Count: 294
[3]
  Population Apoptotic (%): 90%
  Population Fragmented Nuclei (%): 4%
  Population Healthy Nuclei (%): 57%
  Population Hoechst High Intensity Objects (%): 33%
  Population Membrane Permeable-Phenotype (%): 0%
  Population Mitochondria Different-Phenotype (%): 77%
  Population Mitotic Cells (%): 9%
  Population Normal (%): 66%
  Population Pyknosed Nuclei (%): 38%
  Population Tubulin-Different-Phenotype (%): 78%
  Total Cell Count: 242
[4]
  Population Apoptotic (%): 77%
  Population Fragmented Nuclei (%): 8%
  Population Healthy Nuclei (%): 71%
  Population Hoechst High Intensity Objects (%): 19%
  Population Mitochondria Different-Phenotype (%): 84%
  Population Mitotic Cells (%): 22%
  Population Normal (%): 80%
  Population Pyknosed Nuclei (%): 19%
  Total Cell Count: 229
[5]
  Population Apoptotic (%): 39%
  Population Fragmented Nuclei (%): 10%
  Population Healthy Nuclei (%): 73%
  Population Hoechst High Intensity Objects (%): 22%
  Population Membrane Permeable-Phenotype (%): 0%
  Population Mitochondria Different-Phenotype (%): 45%
  Population Mitotic Cells (%): 60%
  Population Normal (%): 77%
  Population Pyknosed Nuclei (%): 16%
  Population Tubulin-Different-Phenotype (%): 32%
  Total Cell Count: 326
[6]
  Population Apoptotic (%): 41%
  Population Fragmented Nuclei (%): 9%
  Population Healthy Nuclei (%): 81%
  Population Hoechst High Intensity Objects (%): 13%
  Population Mitochondria Different-Phenotype (%): 48%
  Population Mitotic Cells (%): 58%
  Population Normal (%): 86%
  Population Pyknosed Nuclei (%): 9%
  Total Cell Count: 301
[7]
  Population Apoptotic (%): 85%
  Population Fragmented Nuclei (%): 11%
  Population Healthy Nuclei (%): 49%
  Population Hoechst High Intensity Objects (%): 48%
  Population Membrane Permeable-Phenotype (%): 1%
  Population Mitochondria Different-Phenotype (%): 75%
  Population Mitotic Cells (%): 14%
  Population Normal (%): 51%
  Population Pyknosed Nuclei (%): 39%
  Population Tubulin-Different-Phenotype (%): 78%
  Total Cell Count: 237
[8]
  Population Apoptotic (%): 82%
  Population Fragmented Nuclei (%): 16%
  Population Healthy Nuclei (%): 59%
  Population Hoechst High Intensity Objects (%): 39%
  Population Membrane Permeable-Phenotype (%): 0%
  Population Mitochondria Different-Phenotype (%): 82%
  Population Mitotic Cells (%): 17%
  Population Normal (%): 61%
  Population Pyknosed Nuclei (%): 23%
  Total Cell Count: 200
[9]
  Population Apoptotic (%): 47%
  Population Fragmented Nuclei (%): 14%
  Population Healthy Nuclei (%): 65%
  Population Hoechst High Intensity Objects (%): 36%
  Population Membrane Permeable-Phenotype (%): 3%
  Population Mitochondria Different-Phenotype (%): 38%
  Population Mitotic Cells (%): 52%
  Population Normal (%): 63%
  Population Pyknosed Nuclei (%): 19%
  Population Tubulin-Different-Phenotype (%): 29%
  Total Cell Count: 307
[10]
  Population Apoptotic (%): 36%
  Population Fragmented Nuclei (%): 17%
  Population Healthy Nuclei (%): 73%
  Population Hoechst High Intensity Objects (%): 27%
  Population Membrane Permeable-Phenotype (%): 0%
  Population Mitochondria Different-Phenotype (%): 32%
  Population Mitotic Cells (%): 63%
  Population Normal (%): 72%
  Population Pyknosed Nuclei (%): 9%
  Population Tubulin-Different-Phenotype (%): 19%
  Total Cell Count: 277
[11]
  Population Apoptotic (%): 84%
  Population Fragmented Nuclei (%): 23%
  Population Healthy Nuclei (%): 23%
  Population Hoechst High Intensity Objects (%): 75%
  Population Membrane Permeable-Phenotype (%): 0%
  Population Mitochondria Different-Phenotype (%): 86%
  Population Mitotic Cells (%): 15%
  Population Normal (%): 24%
  Population Pyknosed Nuclei (%): 52%
  Population Tubulin-Different-Phenotype (%): 53%
  Total Cell Count: 256
[12]
  Population Apoptotic (%): 75%
  Population Fragmented Nuclei (%): 21%
  Population Hoechst High Intensity Objects (%): 67%
  Population Mitochondria Different-Phenotype (%): 80%
  Population Mitotic Cells (%): 25%
  Population Normal (%): 32%
  Population Pyknosed Nuclei (%): 55%
  Population Tubulin-Different-Phenotype (%): 40%
  Total Cell Count: 203
